This is a sample that favours compounds with a hit; in the whole collection about 2.4% have one here.
CSN inh = inhibitors of CSN-mediated cullin deneddylation, primary screen, biochemical, fluorescence polarization, uHTS. AID 651999, 2013. Purified CSN, SCF-Nedd8-OG deneddylation. inhibition, % at 12.5 µM. COP9 signalosome complex subunit 5 (Homo sapiens), Q92905. hit rate 0.38% among 360,000;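 active = pattern-corrected inhibition above about 35%, with an unprinted fluorescence ratio check between 0.5 and 1.5, limit read from the data, passing the limit was not always enough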;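 note: 0% = enzyme with substrate and 100% = substrate without enzyme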
Target sequence (Q92905 whole entry, looked up, one chain of several): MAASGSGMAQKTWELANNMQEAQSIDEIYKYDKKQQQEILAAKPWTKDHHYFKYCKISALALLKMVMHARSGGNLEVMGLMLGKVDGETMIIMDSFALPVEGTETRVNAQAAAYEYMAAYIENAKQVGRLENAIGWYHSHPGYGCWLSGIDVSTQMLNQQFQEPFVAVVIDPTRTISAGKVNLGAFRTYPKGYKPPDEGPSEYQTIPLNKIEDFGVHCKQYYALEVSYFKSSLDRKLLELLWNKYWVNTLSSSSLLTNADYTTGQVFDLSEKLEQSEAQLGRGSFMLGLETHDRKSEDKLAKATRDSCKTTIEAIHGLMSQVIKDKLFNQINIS
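assay system = purified human Csn5 enzyme expressed in HEK293T cells | amount = 0.24 nM enzyme | buffer or medium = Tris/NaCl/DTT buffer, pH 7.5 | reagent = 10 nM SCFSkp2-Nedd8OG | compound = one concentration, 12.5 µM, 0.25% DMSO | times = 90 min reaction at room temperature | signal = FP | read-out basis = % inhibition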
TPT1 inh = Candida albicans TPT1 enzyme inhibitors, primary screen, biochemical, fluorescence polarization; hit rate 0.81% among 300,000; recombinant caTPT1, FP RNA substrate dephosphorylation; tRNA 2'-phosphotransferase TPT1 (Candida albicans SC5314); inhibition, % at 5 µM;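 active = inhibition above the mean of all tested compounds plus 3 SD, set per screening campaign, cut at about 24% in these data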;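 note: plate controls were DMSO alone for no effect and ferristatin control at 100 nM for full effect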
Neddylation inh = inhibitors of cullin neddylation, primary screen, biochemical, TR-FRET, uHTS, NAE and Ubc12. AID 651699, 2012. hit rate 0.58% among 360,000. inhibition, % at 25 µM; in the data active = inhibition above about 36%
Rpn11 inh = Rpn11 (PSMD14) deubiquitinase inhibitors, primary screen, biochemical, fluorescence polarization, uHTS | inhibition, % at 20 µM | human 26S proteasome, Ub4-pepOG fluorescence polarization; 20S core pre-blocked with epoxomicin | 26S proteasome non-ATPase regulatory subunit 14 (Homo sapiens), O00487 | hit rate 0.59% among 360,000;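 active = inhibition at 20 µM, scaled to each plate's controls, above about 33%, limit read from the data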
HNF4A DNA FP = change in binding of human HNF4A to DNA, primary screen, biochemical, fluorescence polarization, FITC-DNA; activity change, % at 10 µM; 1 h; Hepatocyte nuclear factor 4-alpha (Homo sapiens), P41235; hit rate 0.3% among 360,000; in the data active = activity change above about 30%, passing the limit was not always enough
Rin1-Abl PPI inh = inhibitors of Rin1-Abl protein binding, primary screen, biochemical, TR-FRET; Tyrosine-protein kinase ABL1 (Homo sapiens) + Ras and Rab interactor 1 (Homo sapiens), …; inhibition, % at 7.35 µM; hit rate 0.4% among 360,000; AID 588664, 2011; in the data active = inhibition above about 5%, passing the limit was not always enough
caTPT1 confirm = Candida albicans TPT1 inhibitors, confirmation, biochemical, fluorescence polarization, triplicate. shares compounds with TPT1 inh. recombinant caTPT1, RNase T1 coupled. inhibition, % at 5 µM. hit rate 74% among 2,400;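 active = inhibition above the primary screen limit, the mean inhibition of all tested compounds plus 3 SD, cut at about 25% in these data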
RNase T1 counter = RNase T1 inhibitors, counter-screen for TPT1 inhibitor project, biochemical, fluorescence polarization; shares compounds with TPT1 inh; RNase T1 cleavage, 1536-well; inhibition, % at 5 µM; hit rate 83% among 2,400; AID 2153, 2009;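 active = inhibition above the solvent-only control well mean plus 3 SD, limit set per screening run, cut at about 23% in these data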;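 note: plate controls were DMSO wells with enzyme for no effect and wells without RNase T1 for full effect; inhibitors block cleavage so intact labeled substrate keeps polarization high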
Target sequence (P00651 whole entry, looked up): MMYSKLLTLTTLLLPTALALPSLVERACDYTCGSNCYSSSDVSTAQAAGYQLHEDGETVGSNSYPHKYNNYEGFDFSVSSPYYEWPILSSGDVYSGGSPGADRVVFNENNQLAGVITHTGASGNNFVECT
Rpn11 inh conf = Rpn11 (PSMD14) deubiquitinase inhibitors, confirmation, biochemical, fluorescence polarization, single concentration | shares compounds with Rpn11 inh | purified human 26S proteasome, Ub4-pepOG fluorescence polarization; proteasome pretreated with epoxomicin | inhibition, % at 20 µM | hit rate 29% among 1,900 | AID 602318, 2012
MMP-2 counter-1 = MMP-2 enzyme inhibition, confirmation, counter-screen for RPN11 inhibitor project, biochemical, fluorescence, single concentration | inhibition, % at 20 µM | shares compounds with Rpn11 inh | recombinant MMP-2, FRET peptide cleavage fluorescence | hit rate 4% among 1,900;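 note: human MMP-2 activated beforehand with APMA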
Thrombin inh = bovine thrombin protease inhibition, confirmation, counter-screen for Rpn11 inhibitor project, biochemical, fluorescence polarization, single concentration; shares compounds with Rpn11 inh; bovine thrombin cleavage of Ub4-pepOG; inhibition, % at 20 µM; hit rate 13% among 1,900;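 active = mean inhibition at least 40% at 20 µM, or signal 3 deviations below plate average, so some actives read negative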;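 note: plate controls were thrombin with DMSO for no effect and buffer wells lacking thrombin for full effect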
CSN5 deneddyl = Csn5 deneddylation inhibitors, confirmation, biochemical, fluorescence polarization, single concentration, SCF-Nedd8OG substrate; AID 720654, 2013; inhibition, % at 16.6 µM; Csn5 deneddylation of SCF-Nedd8OG, 90 min; shares compounds with CSN inh; hit rate 62% among 540; in the data active = inhibition above about 50%;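 note: 0% = DMSO with enzyme and 100% = no enzyme wells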
MMP-2 counter-2 = MMP-2 protease inhibition counter-screen, confirmation, counter-screen for CSN deneddylation inhibitor project, biochemical, fluorescence, single concentration; shares compounds with CSN inh; hit rate 33% among 540; recombinant MMP-2, FRET substrate fluorescence, 60 min; inhibition, % at 16.6 µM;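 active = corrected plate-normalized z-score of 5 or more, or -5 or less, or inhibition of 15% or more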;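 note: plate controls were DMSO wells with enzyme for no effect and buffer wells lacking MMP-2 for full effect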
Thrombin counter = blocks bovine thrombin in a CSN deneddylation counter-screen | shares compounds with CSN inh | bovine thrombin cleavage of Ub4-pepOG, fluorescence polarization | inhibition, % at 16.6 µM | hit rate 49% among 540;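 active = inhibition at or above a set limit, with a fluorescence interference ratio between 0.5 and a set maximum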
The depositor's hits bear a star; . = no result shown; + = active, no number. Cut-off read from the data, not from the text of the source, unless noted: active = inhibition above about 40%; inactive = the rest.

SMILES	CSN inh	TPT1 inh	Neddylation inh	Rpn11 inh	HNF4A DNA FP	Rin1-Abl PPI inh	caTPT1 confirm	RNase T1 counter	CSN5 deneddyl	MMP-2 counter-2	Thrombin counter	others
CC1CCN(C(=O)CCCC(=O)N2CCC(C)CC2)CC1	-2	-2	-4	-4	0	-1	.	.	.	.	.
Cc1cc(/C=C2\SC(=S)NC2=O)c(C)n1-c1ccc(O)cc1	60*	95*	-13	.	99*	-1	108*	119*	50*	28*	50*
COCCOC(=O)/C(=C/c1ccc(OC(=O)c2ccccc2)cc1)C(C)=O	3	0	7	-4	0	-3	.	.	.	.	.
C/C(=N\Nc1nccnc1Cl)c1ccc(O)c(C)c1	1	0	-1	0	0	1	.	.	.	.	.
CCCCN(C)CC(O)Cn1cc(/C=C/C(=O)c2cccs2)c2ccccc21 (configuration not stated)	41*	59*	2	.	24	-24	61*	68*	67*	-7	32*
Cc1ccc(-c2ccc(/C=N/n3cnnc3)o2)cc1	1	0	19	-2	0	-2	.	.	.	.	.
COCc1cc(C)nc2sc(C(=O)N3CCCCC3)c(N)c12	1	5	-10	6	1	-1	.	.	.	.	.
COc1ccccc1N(C(=O)c1snc(C(N)=O)c1N)C(C(=O)NC1CCCC1)c1ccc(N(C)C)cc1 (configuration not stated)	-3	3	-295	-5	0	2	.	.	.	.	.
Cc1cc(/C=C2\SC(=S)NC2=O)c(C)n1-c1ccccc1	40*	73*	-9	109*	75*	-3	69*	83*	61*	23*	31*	Rpn11 inh conf=77*;MMP-2 counter-1=28;Thrombin inh=60*
CN(C)c1ccc(/C=C2\SC(N3CCCCC3)=NC2=O)cc1	84*	106*	-141	.	118	-13	116*	116*	63*	2	78*
CN(C)c1ccc(/C=C/c2ccc3ccccc3n2)cc1	50*	60*	.	.	79	-6	61*	70*	88*	-20	17*
Cc1cccc2cc3ccccc3nc12	3	-2	22	1	1	0	.	.	.	.	.
N#C/C(=C/c1ccc(N2CCOCC2)o1)C(=O)NC1CCCCC1	103*	156*	-108	.	172	-18	173*	166*	120*	-5	88*
CN(C(=O)c1ccc(NC(=O)Cc2ccc(NC(=O)C3CCN(C(=O)C4CC4)CC3)cc2)cc1)C1CCCC1	-5	.	-4	2	-1	-4	.	.	.	.	.
Cc1cc(/C=C2\SC(=S)NC2=O)c(C)n1C	76*	53*	-52	130*	44*	-4	69*	84*	53*	24*	39*	Rpn11 inh conf=121*;MMP-2 counter-1=35;Thrombin inh=91*
COc1cc(/C=C2\Oc3cc(O)ccc3C2=O)ccc1O	40*	47*	12	.	33	-5	51*	59*	98*	-7	29*
O=C(N/N=C/C=C/c1ccc([N+](=O)[O-])cc1)c1cccs1	56*	44*	-5	+	56*	-3	30*	46*	.	59*	30*	Rpn11 inh conf=113*;MMP-2 counter-1=45*;Thrombin inh=41*
O=[N+]([O-])c1ccc(N/N=C/c2c[nH]c3ccccc23)c(S(=O)(=O)Nc2ccc(Cl)cc2)c1	39*	36*	-45	.	65*	3	107*	108*	82*	7	12
CCOC(=O)c1ccc(NC(=O)Nc2ccc(F)cc2)cc1	2	-1	16	0	-1	0	.	.	.	.	.
Cc1ccc(CNC(=O)c2cc3c(=O)n4ccccc4nc3n(Cc3ccco3)c2=N)cc1	14	1	.	20	-10	0	.	.	.	.	.
Cc1cc2oc(=O)cc(Cn3ccnc3)c2cc1Cl	4	-5	-1	6	2	2	.	.	.	.	.
CCOCCCn1c(C)nc2c(c1=O)c1nc3ccccc3nc1n2-c1ccc2c(c1)OCCO2	.	-1	.	.	.	.	.	.	.	.	.
CCN(C(=O)COC(=O)CNS(=O)(=O)c1ccc(SC)c([N+](=O)[O-])c1)C1CCCCC1	1	-1	-24	-7	4	-2	.	.	.	.	.
CCN(CC(=O)N1CCOCC1)S(=O)(=O)c1ccc(F)cc1	1	1	0	-2	-2	2	.	.	.	.	.
COc1ccccc1Cc1c(C2CCCCC2)nc2ccc(C)cn12	10	.	12	13	3	-4	.	.	.	.	.
COCCN(C(=O)COC(=O)CSc1ccc(Cl)cc1)c1c(N)n(Cc2ccccc2)c(=O)[nH]c1=O	2	-2	-10	-4	3	1	.	.	.	.	.
Cn1cnnc1-c1cccc(NC(=O)c2cc(F)c(F)cc2Cl)c1	-6	-2	4	-2	-3	-1	.	.	.	.	.
